Assay results from ChEMBL document CHEMBL5149993, “Rational Design of Photochromic Analogues of Tricyclic Drugs” (J Med Chem, 2021).
The source made the active and inactive calls. The calls are words filed in the database; no cut-off is given here.

How the values were obtained:
[1] = Thermal stability of the compound assessed as half life; type: physicochemical
[2] = Displacement of [3H]-QNB from Wistar rat brain membrane mAChR assessed as inhibition constant incubated for 30 mins by radioligand competitive binding assay; type: cell membranes
Method in brief: (§1)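 Female Wistar rat cortex membranes (30 μg protein) in tris-HCl with 6 mM MgCl₂, 200 pM [³H]QNB (Kd 40 pM), ligands from 1 or 10 nM to 300 μM; 30 min at 37 °C equilibrium. Filtration through GF/C filters, scintillation counting. Nonspecific binding defined with 2 μM atropine. One-site competitive fits gave IC50 and Ki; n = 4 per isomer, n = 2 for reference.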

[3] = Displacement of [3H]-QNB from Wistar rat brain membrane mAChR incubated for 30 mins by radioligand competitive binding assay; type: cell membranes; method in brief: as §1
[4] = biological target: T1, Muscarinic acetylcholine receptor M1 (Homo sapiens) (UniProt P11229); experiment: Antagonist activity at human M1 mAChR receptor expressed in HEK cells assessed as reduction in total cell response at 100 uM by real-time calcium imaging method relative to control; type: functional, cell-based; design: scale not given: the % may be the effect or the level left
T1 sequence (whole entry): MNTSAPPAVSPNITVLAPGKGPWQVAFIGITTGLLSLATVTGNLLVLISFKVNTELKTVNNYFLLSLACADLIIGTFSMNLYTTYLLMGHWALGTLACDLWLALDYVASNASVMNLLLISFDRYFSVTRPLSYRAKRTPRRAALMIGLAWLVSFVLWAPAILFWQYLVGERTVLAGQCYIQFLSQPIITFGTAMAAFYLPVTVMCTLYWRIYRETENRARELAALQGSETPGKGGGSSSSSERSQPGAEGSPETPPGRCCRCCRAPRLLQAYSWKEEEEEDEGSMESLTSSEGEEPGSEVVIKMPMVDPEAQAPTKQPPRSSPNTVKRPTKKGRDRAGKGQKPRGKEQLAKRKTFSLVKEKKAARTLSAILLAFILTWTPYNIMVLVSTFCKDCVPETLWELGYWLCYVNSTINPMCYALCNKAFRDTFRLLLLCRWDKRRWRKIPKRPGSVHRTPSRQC
Method in brief: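 tsA201 cells transiently transfected with human M1 (± R-GECO1), used 48–72 h post-transfection. OGB-1 AM loading at 10 μM final, 30 min, 37 °C; HEPES bath pH 7.4 with 2 mM CaCl₂. Test at 100 μM against 0.5 μM ACh; cis formed by 2 min 365 nm pre-illumination or continuous 460 nm light. Responses normalized to 0.5 μM ACh maximum; Wilcoxon signed rank test.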

Cardiac atrium = experiment: Anticholinergic activity in isolated CD1 mouse CCh-induced bradycardia atrium assessed as recovery of CCh-indued contraction frequency at 100 uM; type: functional, tissue-based
Method in brief: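 Right atria from CD1 male mice, 10–12 weeks, in carbogenated Krebs, pH 7.4, under 0.2 g tension. Isometric recording of spontaneous contractions after 5–10 min equilibration. Bradycardia induced with CCh 10⁻⁶ M; test compound then added and beats/min measured.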

[5] = biological target: T2, Muscarinic acetylcholine receptor M1 (Homo sapiens, UniProt P11229); experiment: Displacement of [3H]-pirenzepine from human recombinant M1 receptor expressed in CHO cells incubated for 60 mins by topcount scintillation counter method; type: cell-based
T2 sequence (P11229 whole entry): T1 sequence (whole entry)
Method in brief: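 Membranes from CHO cells with human M1 (45 μg protein), 2 nM [³H]pirenzepine (Kd 13 nM), 60 min at 22 °C. Nonspecific binding with 1 μM atropine. GF/B filtration, scintillation counting. Tested at 1, 10 and 100 μM after 30 min 365 nm irradiation of DMSO stock; % inhibition, duplicate.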

[6] = biological target: Muscarinic acetylcholine receptor M2 (human) (UniProt P08172); experiment: Displacement of [3H]AF-DX384 from human recombinant M2 receptor expressed in CHO cells by topcount scintillation counter method

Row | Compound | half-life [1] [min] | Ki [2] [µM] | IC50 [3] [µM] | Activity [4] [%] | Activity ([4]; filed as antagonist) [%] | IC50 [5] [nM] | Activity (Cardiac atrium) | IC50 [6] [µM]
1 | CN1CCN(CC(=O)Nc2ccccc2/N=N/c2cccnc2)CC1.Cl.Cl | 71 | 6.4 | 38 | – | – | – | – | –
2 | CN1CCN(CC(=O)N2c3ccccc3C(=O)Nc3cccnc32)CC1 | – | – | – | – | – | – | Active | –
3 | CN1CCN(CC(=O)Nc2ccccc2/N=N\c2cccnc2)CC1.Cl.Cl | 71 | 7 | 42 | – | – | – | – | –
4 | CN1CCN(CC(=O)Nc2ccccc2/N=N/c2ccc(N(C)C)cc2)CC1 | – | 5.3 | 33 | – | – | – | – | –

Continued by falling Ki [2], values first:

Row | half-life [1] [min] | Ki [2] [µM] | IC50 [3] [µM] | Activity [4] [%] | Activity ([4]; filed as antagonist) [%] | IC50 [5] [nM] | Compound | Activity (Cardiac atrium) | IC50 [6] [µM]
5 | – | 5.3 | 32 | 14 | – | – | CN1CCN(CC(=O)Nc2ccccc2/N=N\c2ccc(N(C)C)cc2)CC1 | – | –
6 | 182 | 1.7 | 9.9 | – | 64 | – | CN1CCN(CC(=O)Nc2ccccc2/N=N/c2ccccc2)CC1.Cl.Cl | – | –
7 | 182 | 1.5 | 9.2 | – | 73 | 1900 | CN1CCN(CC(=O)Nc2ccccc2/N=N\c2ccccc2)CC1.Cl.Cl | Active | 28
